Screens: PubChem BioAssay, several laboratories
NR1D1 modulator – modulators of Rev-erb alpha DNA binding, primary screen, biochemical, FITC-DNA, fluorescence polarization, uHTS; Nuclear receptor subfamily 1 group D member 1 (Homo sapiens), P20393; Rev-erbα–FITC-DNA binding, 90 min; activity, % at 10 µM; hit rate 0.79% among 370,000; AID 1259318, 2017;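 active = activity above about 14%, limit read from the data; passing the limit was not always enough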
Target sequence (P20393 whole entry, looked up): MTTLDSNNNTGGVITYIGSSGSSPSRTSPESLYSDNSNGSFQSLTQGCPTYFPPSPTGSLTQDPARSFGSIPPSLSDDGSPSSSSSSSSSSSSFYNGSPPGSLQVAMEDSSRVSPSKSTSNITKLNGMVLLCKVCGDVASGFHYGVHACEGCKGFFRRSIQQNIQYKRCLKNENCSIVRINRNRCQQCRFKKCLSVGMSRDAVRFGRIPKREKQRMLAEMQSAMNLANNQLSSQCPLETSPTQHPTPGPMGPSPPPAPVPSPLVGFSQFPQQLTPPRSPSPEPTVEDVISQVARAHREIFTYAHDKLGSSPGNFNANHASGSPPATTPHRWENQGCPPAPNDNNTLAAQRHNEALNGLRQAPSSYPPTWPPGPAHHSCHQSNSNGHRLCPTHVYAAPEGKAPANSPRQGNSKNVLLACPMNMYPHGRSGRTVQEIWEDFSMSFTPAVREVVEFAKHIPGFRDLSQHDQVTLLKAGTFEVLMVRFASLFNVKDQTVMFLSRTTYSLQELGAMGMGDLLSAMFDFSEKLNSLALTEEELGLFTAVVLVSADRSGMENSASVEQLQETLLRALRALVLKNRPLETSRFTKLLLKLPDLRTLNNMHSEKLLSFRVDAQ
ASAP1 GAP inh – inhibitors of human ASAP1 ArfGAP activity, primary screen, biochemical, fluorescence polarization. hit rate 0.19% among 360,000. inhibition, % at 16.5 µM. ASAP1-stimulated ARF1 GTP hydrolysis, GDP FP detection; in the data active = inhibition above about 25%
MsrA act – bovine MsrA enzyme activators, primary screen, biochemical, absorbance, HTS | purified bovine MsrA, absorbance read-out | activation, % at 10.6 µM | hit rate 0.3% among 360,000 | AID 602163, 2012; in the data active = activation above about 7.5%
sPLA2-III inh – human group III sPLA2 inhibitors, primary screen, biochemical, QFRET, BODIPY PC-A2 liposome substrate. Group 3 secretory phospholipase A2 (Homo sapiens), Q9NZ20. QFRET BODIPY PC-A2 liposome hydrolysis, fluorescence. inhibition, % at 12.2 µM. hit rate 0.56% among 370,000. AID 743126, 2013;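 active = inhibition above mean plus 3 SD of compounds lying within the high and low control bounds, cut at about 19% in these data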
MsrA inh – bovine MsrA enzyme inhibitors, primary screen, biochemical, absorbance, HTS; purified bovine MsrA, absorbance read-out; inhibition, % at 15.5 µM; hit rate 0.75% among 360,000; AID 651718, 2012; in the data active = inhibition above about 4.5%
ARFGAP1 inhibitor – inhibitors of rat ARFGAP1 GAP activity, primary screen, biochemical, fluorescence polarization, GDP tracer. ADP-ribosylation factor GTPase-activating protein 1 (Rattus norvegicus), Q62848. inhibition, % at 16.5 µM. hit rate 0.26% among 360,000. AID 651572, 2012. Arfgap1-stimulated ARF1 GTP hydrolysis, GDP FP detection;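 active = inhibition above a per-plate limit, mean inhibition of low control wells plus 3 SD, cut at about 25% in these data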
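Material – truncated rat Arfgap1 GAP domain · Buffer or medium – HEPES-based buffer, pH 7.5 · Reagent – human ARF1(Δ1-17)-GTP substrate · Dosing – 16.5 µM single point, 1.26% DMSO · Schedule – GTP hydrolysis reaction 2 h at 25 °C · Technique – GDP detection by fluorescence polarization · Benchmarks – No-Arfgap1 wells (100%) versus DMSO full-reaction wells (0%) · Repeats – single replicate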
NR1D1 mod conf – modulators of Rev-erb alpha DNA binding, confirmation, biochemical, FITC-DNA, fluorescence polarization, single point | AID 1259319, 2017 | shares compounds with NR1D1 modulator | 90 min | hit rate 61% among 3,000 | activation, % at 25 µM;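 active = activation at or above a set limit, or at least 3 SD above the negative control mean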
RORg DNA counter – modulation of RORgamma DNA binding, dose response, counter-screen for Rev-erb alpha modulator project, biochemical, fluorescence polarization, FITC-DNA; AID 1259320, 2017; IC50, µM; shares compounds with NR1D1 modulator; hit rate 8% among 910; purified RORgamma protein-FITC-DNA binding;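 active = Compounds whose fitted half-maximal concentration for disrupting protein-DNA binding is below 10 micromolar; the record names Rev-erb in its text, so the target is in doubt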
Of the large screens only hits and unclear results are named; the others gave an inactive call (follow-up assays come after a bar, where shown). The list is not random: actives were taken first. Their share in the collection is about 2.7%.

C[C@@H]1CN([C@H](C)CO)C(=O)c2cc(NC(=O)Nc3ccccc3)ccc2O[C@@H](C)CCCCO[C@H]1CN(C)S(=O)(=O)c1ccc(F)cc1	none (no result: ASAP1 GAP inh, MsrA act, MsrA inh, ARFGAP1 inhibitor)
COc1ccc2c(c1)C1(Nc3ccccc3-c3nc4ccccc4n31)C(=O)N2C (stereo not drawn)	none
CC1(C)Cc2c(sc3c2c(N)nc(=S)n3Cc2ccccc2)CO1	NR1D1 modulator 111 (no result: MsrA act) | NR1D1 mod conf 36 | RORg DNA counter inactive
N#C/C(=C\c1ccc(-c2ccc(C(=O)O)cc2)o1)c1nc2ccccc2[nH]1	NR1D1 modulator 42 | NR1D1 mod conf 27
COc1ccc(C(C)=O)cc1COC(=O)c1c(C)noc1C	none
Cn1nc(C(=O)OCC(=O)NCc2ccc(Cl)cc2Cl)c2ccccc2c1=O	NR1D1 modulator 18 | NR1D1 mod conf 20
Brc1ccc2ncc(Br)cc2c1	NR1D1 modulator 45 | NR1D1 mod conf 33 | RORg DNA counter inactive
CCCNC(=O)C1(C)CCCN(C(=O)c2ccc(OC(F)F)cc2)C1 (stereo not drawn)	none
Oc1ccc(N=Nc2ccccc2C(F)(F)F)c2cccnc12	NR1D1 modulator 23.2 | NR1D1 mod conf inactive
COc1ccc(CN2CCC(CNC(=O)NC(C)C)CC2)cc1	none (no result: ASAP1 GAP inh, MsrA act, MsrA inh, ARFGAP1 inhibitor)
O=C(Nc1cc(S(=O)(=O)N2CCCCC2)ccc1N1CCOCC1)c1ccc(C(F)(F)F)cc1	none
C=CCn1c2ccccc2c(=O)c2cc(C#Cc3ccccn3)ccc21	none
CN(C)c1ccc(/C=C(\C#N)C(=O)Nc2nc3c(s2)CCN(Cc2ccccc2)C3)cc1	NR1D1 modulator 28 | NR1D1 mod conf 22
Cc1cc(N(C)C(=O)c2ccc3c(c2)S(=O)(=O)c2cc(Cl)ccc2C3=O)c(C(F)(F)F)o1	NR1D1 modulator 20 | NR1D1 mod conf 20
Cn1cc(/C=C/c2cc[n+](C)cc2)c2cc(Cl)ccc21	NR1D1 modulator 165 | NR1D1 mod conf 140 | RORg DNA counter inactive
COc1ccc2cc(C(=O)NCc3ccccc3)c(=O)oc2c1	NR1D1 modulator 40 | NR1D1 mod conf inactive
Cc1ccc2cc(CN(c3cccc(C)c3C)S(=O)(=O)c3ccccc3)c(=O)[nH]c2c1	NR1D1 modulator 20 | NR1D1 mod conf inactive
O=C(NNC(=O)c1cc2ccccc2cc1O)Nc1ccc(F)cc1F	none
CCn1c(=O)c(C(=O)Nc2ccccc2S(N)(=O)=O)c(O)c2ccccc21	NR1D1 modulator 20 | NR1D1 mod conf inactive
COc1ccc(-c2ccc(-c3nnn(CC(C)=O)n3)cc2)cc1	none
COc1ccc(-c2cc(C(=O)Nc3ccc(Br)cc3)no2)cc1	NR1D1 modulator 34.8 | NR1D1 mod conf inactive
Cc1cccc(NC(=O)c2cc(NC(=O)c3ccccc3)ccc2N2CCCCC2)c1	NR1D1 modulator 34 | NR1D1 mod conf inactive
Cc1ccc(C2=N/C(=C\c3coc4ccccc4c3=O)C(=O)O2)cc1	none (no result: MsrA act)
COc1ccc(Cl)cc1NC(=O)c1[nH]c(C)c(C(C)=O)c1C	NR1D1 modulator 31 | NR1D1 mod conf 35 | RORg DNA counter inactive
O=C(CNC(=O)c1ccccn1)N/N=C/c1ccc2c(c1)OCO2	none
Cc1ccc(-n2nc(C)c3c(-c4cccs4)c(C#N)c(N)nc32)cc1	NR1D1 modulator 60 | NR1D1 mod conf 30
N#Cc1ccc(Cn2ccc3ccc(-c4ccc5ccn(C(=O)c6ccccc6)c5c4)cc32)cc1	none (no result: ASAP1 GAP inh, MsrA act, MsrA inh, ARFGAP1 inhibitor)
CCOC1=C2[C@H](c3ccccc3)N(S(=O)(=O)c3ccc(C)cc3)C(C(C)(C)C)[C@H]2n2c(=O)n(-c3ccccc3)c(=O)n2C1 (stereo partly drawn)	none
Cc1ccc2nc(-c3ccc(CN4CCC5(CC4)CNc4ccccc45)cc3)c(-c3ccccc3)nc2c1	none (no result: MsrA act)
Cc1ccc2sc(NC(=O)CSc3nc(C)cc(C)c3C#N)nc2c1	NR1D1 modulator 29 | NR1D1 mod conf inactive
Cn1c(NC(=O)/C=C/c2ccccc2)cc(=O)n(C)c1=O	none
CCOC(=O)c1sc(NC(=O)C2CC2)cc1C	none
CCOC(=O)c1c(NC(=O)CSc2nc3ccccc3c(=O)n2-c2ccccc2)sc(C(C)=O)c1C	NR1D1 modulator 140 | NR1D1 mod conf inactive
COc1ccc(OC)c(C(=O)CSc2nnc(SCc3cccc4ccccc34)s2)c1	none (no result: ASAP1 GAP inh, MsrA act, MsrA inh, ARFGAP1 inhibitor)
COC(=O)c1ccc(/C=N/NC(=S)NC(C)C)cc1	none
COc1ccccc1C(=O)Nc1nc(-c2ccc(S(=O)(=O)N3CCOCC3)cc2)cs1	NR1D1 modulator 43 | NR1D1 mod conf 29
COC(=O)c1ccc(COc2ccc3c4c(c(=O)oc3c2)CCC4)o1	NR1D1 modulator 34 | NR1D1 mod conf inactive
COc1nc(-c2ccc(Cl)cc2)ccc1-c1noc(-c2ccco2)n1	NR1D1 modulator 31 | NR1D1 mod conf inactive
Cn1c(C(=O)NC2CCCCCC2)cc2c(=O)n(C)c3ccccc3c21	NR1D1 modulator 47.6 | NR1D1 mod conf 26.0
Cc1ccc(S(=O)(=O)c2cc3cc(Br)ccc3oc2=O)cc1	none
O=c1c(=O)n2c(nn1Cc1ccc(F)cc1)sc1ccccc12	NR1D1 modulator 33 | NR1D1 mod conf 20
CCOC(=O)Nc1nc(-c2ccccc2)c(C(=O)c2ccccc2)s1	none
O=C(Nc1nnc(C2CCCCC2)s1)c1ccc(Br)s1	NR1D1 modulator 95 | NR1D1 mod conf 82 | RORg DNA counter inactive
CC(=O)Nc1cccc(/C(C)=N/NC(=O)c2cccc(S(=O)(=O)N3CCCC3)c2)c1	none
COc1ccc(-n2c3c(cc(C(=O)Nc4cccc(C)n4)c2=O)C(=O)CC(C)(C)C3)cc1	NR1D1 modulator 33 | NR1D1 mod conf inactive
CC(C)Cc1ccc(-c2cc3nc(NCCc4ccc(S(N)(=O)=O)cc4)ccn3n2)cc1	NR1D1 modulator 35 | NR1D1 mod conf 24
Cn1c(/C(C#N)=C(\O)c2ccccc2Cl)nc2ccccc21	none
CCOC(=O)c1nn(-c2ccccc2)c(=O)cc1OCC(=O)Nc1cc(C)ccc1OC	NR1D1 modulator 48 | NR1D1 mod conf inactive
CCOC(=O)[C@]12CCC=C1N(CCC1=CCCCC1)C(=O)[C@H](CC(=O)N1CCN(C(=O)c3ccco3)CC1)C2	none
